Data from publication PMC4826778 (Bioconjugate chemistry, 2015).
Values belong to the compound of their own block, whether it stands above or below them.

Tests used:
MCF-7 cells [1] = assay: Fluorescence microscopy of in-cell click reaction; assay type: cell-based; details: 1 μM azide and 1 μM cyclooctyne 5
Summary of the method: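 MCF-7 cells were seeded at 5 × 10⁵ cells/mL on chambered coverglass and grown overnight at 37 °C in DMEM/F12 with 5% FBS. Azide (1 μM in reduced-serum medium) was added for 4 h, followed by three PBS (pH 7.5) washes. Cyclooctyne (1 μM) was then added for 16 h at 37 °C, followed by three more washes. Imaging used 360/40 excitation and 470/40 emission filters. Controls were azide only, cyclooctyne only, and preformed adduct. 0.1% trypan blue was used for quenching.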

[2] = Photophysical characterization; assay type: physicochemical; details: for ΦF: reference quinine sulfate
MCF-7 cells [3] = assay: MTT cell toxicity assay; assay type: cell-based; details: 24 h exposure, click reaction of cyclooctyne 5 with azide 2 or 21
Summary of the method: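 MCF-7 cells were seeded at 1 × 10⁴ cells/mL and exposed to a range of concentrations of azide and cyclooctyne for 24 h at 37 °C in 5% CO₂. MTT (5 mg/mL solution) was added for 4 h. Medium was removed, DMSO added, and OD read at 595 nm. Viability was calculated as OD sample / OD untreated control × 100%.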

[4] = Parallel artificial membrane permeability assay; assay type: in vitro ADME; details: for % Fraction Absorbed / Log Pe: 75 μM; for % Fraction Absorbed: 16 h, ambient temperature; for Log Pe: log of the effective permeability coefficient
Summary of the method: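 PAMPA used a polycarbonate filter (0.45 μm pore) coated for 5 min with lecithin (1% or 4% in dodecane). Donor wells held test compound at 75 μM in 5% DMSO/PBS; acceptor wells held PBS. Plates were incubated 16 h at ambient temperature with gentle shaking. Acceptor concentration was measured by UV-Vis against a theoretical-equilibrium solution. Log Pe was calculated by the Wohnsland–Faller equation; at least triplicate.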

[5] = Frequency-domain fluorescence lifetime measurements in solution; assay type: physicochemical
Summary of the method: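 Frequency-domain lifetimes were measured in solution (MeOH) in a 2 × 10 mm quartz cuvette at 18 °C. Excitation was a frequency-modulated 280 nm LED, with emission collected through a 305 nm long-pass filter. PPO in ethanol (τ = 1.4 ns) served as lifetime reference. Modulation-phase data were fitted to a multi-exponential decay model, judged by residuals and χ².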

[6] = Kinetic analysis of SPAAC reaction by 1H NMR; details: reaction with cyclooctyne 5 in ACN-d6/D2O (3:1, v/v)
[7] = Water solubility of azido nucleosides; assay type: physicochemical
[8] = reaction of 5 with benzyl azide in the same solvent system; cited from earlier work
[9] = In 50 mM phosphate buffer pH 7.0

- fluorescence of azide substrate [2]: no noticeable fluorescence
Compound: [N-]=[N+]=Nc1cn([C@@H]2O[C@H](CO)[C@@H](O)[C@H]2O)c(=O)[nH]c1=O [Compound 21, 5-azidouridine]
- fluorescence localization in live cells (MCF-7 cells [1]): fluorescence localized in the nucleus
- non-cytotoxic dosage (MCF-7 cells [3]): 1 µM

- % Fraction Absorbed [4]: 22%
- Log Pe [4]: −0.5 cm/s
Compound: [N-]=[N+]=Nc1nc(N)c2ncn([C@@H]3O[C@H](CO)[C@@H](O)[C@H]3O)c2n1 [Compound 19, 2-azidoadenosine]
- fluorescence localization in live cells (MCF-7 cells [1]): fluorescence localized in the nucleus

- τ1 ([5]; In MeOH): 0.10 ns
- τ2 ([5]; In MeOH): 0.90 ns
- τ3 ([5]; In MeOH): 5.30 ns
- f1 ([5]; In MeOH, fractional contribution of τ1): 0.46%
- f2 ([5]; In MeOH, fractional contribution of τ2): 0.39%
- f3 ([5]; In MeOH, fractional contribution of τ3): 0.15%
- τaverage ([5]; in vitro (methanol solution)): 1.20 ns
- εmax [2]: 16400 M^−1cm^1
- λmax(emi) [2, 9]: 399 nm
- λmax(emi) ([2]; In DMSO): 397 nm
- Brightness ([2]; In MeOH): 0.10 M^−1cm^1
- Stokes shift ([2]; In MeOH): 111 nm
- λmax(abs) ([2]; In MeOH): 271 nm
- λmax(emi) ([2]; In MeOH): 399 nm
- λmax(exc) ([2]; In MeOH): 288 nm
- ΦF ([2]; In MeOH): 0.006
Compound: 8-(1,2,3-Triazol-1H-yl)adenosine-MFCO adduct [Compound 17]

- water solubility [7]: easily water soluble
Compound: [N-]=[N+]=Nc1nc2c(N)ncnc2n1[C@@H]1O[C@H](CO)[C@@H](O)[C@H]1O [Compound 1, 8-azidoadenosine]
- second order rate constant [6]: 0.11 M⁻¹ s⁻¹

Compound: OCC1C2CCC#CCCC12 (stereo not shown) [Compound 5]
- second order rate constant k [8]: 0.14 M⁻¹ s⁻¹
- non-cytotoxic dosage (MCF-7 cells [3]): 1 µM

- % Fraction Absorbed [4]: 20%
- Log Pe [4]: −0.5 cm/s
Compound: [N-]=[N+]=Nc1nc2c(N)ncnc2n1[C@H]1C[C@H](O)[C@@H](CO)O1 [Compound 4, 8-azido-2′-deoxyadenosine]

- % Fraction Absorbed [4]: 18%
- Log Pe [4]: −0.5 cm/s
- water solubility [7]: easily water soluble
- fluorescence of azide substrate [2]: no fluorescence
Compound: [N-]=[N+]=Nc1nc2c(N)ncnc2n1[C@@H]1O[C@H](CO)[C@@H](O)[C@@H]1O [Compound 2, 8-azido-9-(β-D-arabinofuranosyl)adenine]
- fluorescence localization in live cells (MCF-7 cells [1]): strong fluorescent localization to the nucleus
- Permeability (fraction absorbed) ([4]; 150 μM concentration): b Permeability for 2 at a 150 μM concentration was also 18%.
- non-cytotoxic dosage (MCF-7 cells [3]): 1 µM

- εmax [2]: 7100 M^−1cm^1
- λmax(emi) [2, 9]: 339/434
- λmax(emi) ([2]; In DMSO): 331/419
- Brightness ([2]; In MeOH): 0.06 M^−1cm^1
- Stokes shift ([2]; In MeOH): 58 nm
- λmax(abs) ([2]; In MeOH): 269 nm
- λmax(emi) ([2]; In MeOH): 327/412
- ΦF ([2]; In MeOH): 0.009
Compound: 5-(1,2,3-Triazol-1H-yl)uridine-MFCO adduct [Compound 27]
